How the values were obtained:
[1] = Inhibition of c-AMP dependent protein kinase A (PKA) in bovine heart
How it was run: (§1)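 Kinase assay on PKA isolated from bovine heart, run by a method described earlier. Each data point was done in triplicate. IC50 values are the mean of at least two independent assays.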

Protein kinase C (PKC) = test: Inhibition of protein kinase C (PKC) in rat brain; assay type: tissue-based
How it was run: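 PKC from rat brain was assayed by a method described earlier. Each data point was done in triplicate. IC50 is the mean of at least two independent determinations.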

[2] = Inhibition of protein kinase A (PKA) in bovine heart; how it was run: as §1

SMILES	IC50 [1] [µM]	IC50 (Protein kinase C (PKC)) [µM]	IC50 [2] [µM]
Cn1cc(C2=C(c3cn(CCCCN)c4ccccc34)C(=O)NC2=O)c2ccccc21	9.3	0.055	
Cn1cc(C2=C(c3cn(CCSC(=N)N)c4ccccc34)C(=O)NC2=O)c2ccccc21		0.041	12.1
Cn1cc(C2=C(c3cn(CCCN=C(N)N)c4ccccc34)C(=O)NC2=O)c2ccccc21	2.9	0.019	
Cn1cc(C2=C(c3cn(CCO)c4ccccc34)C(=O)NC2=O)c2ccccc21	22.1	0.34	
Cn1cc(C2=C(c3cn(CCN)c4ccccc34)C(=O)NC2=O)c2ccccc21	8.9	0.064	
CN(C)CCCn1cc(C2=C(c3cn(C)c4ccccc34)C(=O)NC2=O)c2ccccc21	25.6	0.045	
Cn1cc(C2=C(c3cn(CCCCSC(=N)N)c4ccccc34)C(=O)NC2=O)c2ccccc21		0.028	2.7
Cn1cc(C2=C(c3cn(CCCN)c4ccccc34)C(=O)NC2=O)c2ccccc21	5.2	0.075	
CNCCCn1cc(C2=C(c3cn(C)c4ccccc34)C(=O)NC2=O)c2ccccc21	11.9	0.035	
Cn1cc(C2=C(c3cn(CCCCO)c4ccccc34)C(=O)NC2=O)c2ccccc21	18.4	0.17	
Cn1cc(C2=C(c3cn(CCCCCO)c4ccccc34)C(=O)NC2=O)c2ccccc21	21.3	0.28	
Cn1cc(C2=C(c3cn(CCCO)c4ccccc34)C(=O)NC2=O)c2ccccc21	14.2	0.13	
Cn1cc(C2=C(c3cn(CCCCCN)c4ccccc34)C(=O)NC2=O)c2ccccc21	10.4	0.076	
Cn1cc(C2=C(c3cn(CCCCCSC(=N)N)c4ccccc34)C(=O)NC2=O)c2ccccc21		0.047	4.6
Cn1cc(C2=C(c3cn(CCC/N=C(\N)N[N+](=O)[O-])c4ccccc34)C(=O)NC2=O)c2ccccc21		0.026	4.9
Cn1cc(C2=C(c3cn(CCC[N+](C)(C)C)c4ccccc34)C(=O)NC2=O)c2ccccc21	64.5	0.093	
Cn1cc(C2=C(c3cn(CCCCC(=N)N)c4ccccc34)C(=O)NC2=O)c2ccccc21	7.4	0.031	
Cn1cc(C2=C(c3cn(CCCSC(=N)N)c4ccccc34)C(=O)NC2=O)c2ccccc21 [BISINDOLYLMALEIMIDE IX]		0.01	0.9

— ChEMBL document CHEMBL1126323, “Inhibitors of protein kinase C. 2. Substituted bisindolylmaleimides with improved potency and selectivity” (J Med Chem, 1992)
